One test has as its system A-375. Put plainly: Cytotoxicity against human A375 cells by MTS assay after 24 hrs. Type of test: functional, cell-based. The settings on record: A-375, 24 h. (Formazan colour is commonly taken as a measure of viable cells.)
Another test relates to MCF7. The test is described as follows: Cytotoxicity against human MCF7 cells by MTS assay after 24 hrs. Format: functional, cell-based. The settings on record: MCF7, 24 h.
Another test deals with PC-3. The test is described as follows: Cytotoxicity against human PC3 cells by MTS assay after 24 hrs. Format: functional, cell-based. The settings on record: PC-3, 24 h.
Test [1] is described as follows: Cytotoxicity against human […] cells by MTS assay after 24 hrs. Type of test: functional, cell-based.
Test [2] deals with Jurkat. Put plainly: Cytotoxicity against human Jurkat cells by MTS assay after 24 hrs. Format: functional, cell-based.
The test system of test [3] is U-937. Put plainly: Effect on U937 cell morphology assessed as irregular membrane protrusions at 0.39 ug/ml after 24 hrs. Format: functional, cell-based. Particulars: Homo sapiens. The method, boiled down: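 U937 cells (1.0 × 10⁴) exposed to compounds at 0.39 µg/mL for 24 h, with DMSO vehicle as control. Examined by brightfield light microscopy at 1000× magnification.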

Another test concerns HCT-116. Put plainly: Cytotoxicity against human HCT116 cells by MTS assay after 24 hrs. Format: functional, cell-based. Particulars: HCT-116, 24 h.
Test [4] concerns U-937. The test is described as follows: Cytotoxicity against human U937 cells by MTS assay after 24 hrs. The settings on record: U-937, 24 h. Format: functional, cell-based.
The species named for the next test is Bos taurus. The test is described as follows: Inhibition of bovine neuronal tubulin polymerization at 10 uM. The method, boiled down:
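Polymerization followed 1 h at 37 °C by fluorescence, ex 360 ± 10 nm / em 440 ± 10 nm. Duplicate wells.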

Test [5] relates to U-937. Put plainly: Cell cycle arrest in human U937 cells assessed as increase in S and sub G1 phase accumulation at 1 uM. Format: functional, cell-based. In outline: (§1)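 U937 cells treated 4 h or 24 h against DMSO vehicle, with 0.5 µM vinblastine sulfate as reference. Cells (2.0 × 10⁴) fixed in ice-cold 70% ethanol at -20 °C for 30 min to overnight. Stained 30 min at 37 °C with 40 µg/mL PI plus 100 µg/mL RNase A in PBS pH 7.4. DNA content read by flow cytometry and cell-cycle phase proportions calculated.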

The subject of test [6] is U-937. Put plainly: Effect on stability of microtubules in U937 cells assessed as alteration of microtubule organisation at 1.7 uM after 24 hrs. Format: functional, cell-based. The settings on record: Homo sapiens. The method, boiled down:
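U937 cells (2.2 × 10⁵/mL) seeded, held 24 h, then exposed 24 h to 0.78 µg/mL (1.7 µM) compound. Controls: 2 µM vinblastine or 2.5% DMSO. […] Cells washed in PBS and imaged by confocal microscopy, excitation 488 nm, emission 500–540 nm.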

Test [7] relates to U-937. Put plainly: Activation of caspase in U937 cells after 5 hrs relative to staurosporine. Type of test: cell-based. Particulars: Homo sapiens. The method, boiled down: (§2)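 Cells exposed to test compound for 5 h at 37 °C; 2 µM staurosporine as positive control. Apo-ONE homogeneous caspase-3/7 reagent then added for 1 h at room temperature. Fluorescence read at excitation 485 nm, emission 520 nm. Values normalized to staurosporine. Means ± SE of one representative experiment run in triplicate.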

For test [8], the system named is Jurkat. Put plainly: Activation of caspase in Jurkat cells after 5 hrs relative to staurosporine. Format: cell-based. Particulars: Homo sapiens. In outline:
as §2

Test [9] relates to U-937. Put plainly: Cell cycle arrest in human U937 cells assessed as increase in S and sub G1 phase accumulation at 2 uM. Type of test: functional, cell-based. In outline:
as §1

A further test concerns the target Tubulin. Put plainly: Displacement of [3H]colchicine from tubulin by scintillation proximity assay. Format: protein-complex assay, Homo sapiens. For orientation: Loss of bound radioactivity is the signal in a displacement assay; it reports binding, not function.

The source made the active and inactive calls. The rule behind the calls is not given here. Some results are limits rather than exact numbers.

As to `O=C1C(=O)N(Cc2ccc(I)cc2)c2c(Br)cc(Br)cc21`, the concentration for half-maximal inhibition (IC50) – broadly, the concentration that gives 50% inhibition – was 2400 nM with A-375; 4220 nM in the test on MCF7; 10900 nM in the test with PC-3; 2920 nM in test [1]; 580 nM in the test with Jurkat [2]; 3360 nM in the test on HCT-116. The compound further came in with an IC50 in the test with U-937 [4] of 2300 nM. The result with U-937 [3] was Active.
Turning to `O=C(O)c1ccc(CN2C(=O)C(=O)c3cc(Br)cc(Br)c32)cc1`, the IC50 in the test on MCF7, in the test with Jurkat [2] and in the test with U-937 [4] was over 14200 nM in each case.
Regarding `COc1ccc(CN2C(=O)C(=O)c3ccccc32)cc1`, the half-maximal inhibitory concentration (IC50) with U-937 [4] is over 46800 nM.
As for `O=C1C(=O)N(Cc2ccccc2)c2c(Br)cc(Br)cc21`, the IC50 in the test on MCF7 came out at 7090 nM; in the test with Jurkat [2], 1140 nM; in the test with U-937 [4], 1140 nM.
The compound `COc1ccc(CN2C(=O)C(=O)c3c(Br)cccc32)cc1` returned an IC50 in the test with U-937 [4] of over 36100 nM.
With `O=C1C(=O)N(Cc2ccc(Br)cc2)c2c(Br)cc(Br)cc21`, the IC50 with A-375 was determined as 1220 nM; in the test with MCF7, 5270 nM; in the test on PC-3, 3440 nM; in test [1], 1900 nM; with Jurkat [2], 630 nM; in the test with HCT-116, 530 nM. Moreover, in the test with U-937 [4], the half-maximal inhibitory concentration (IC50) was 630 nM.
For `O=C1C(=O)N(Cc2ccccc2[N+](=O)[O-])c2c(Br)cc(Br)cc21`, the concentration for half-maximal inhibition (IC50) in the test on MCF7 was found to be 3180 nM; with U-937 [4] it was 2270 nM.
As to `COc1cccc(CN2C(=O)C(=O)c3cc(Br)cc(Br)c32)c1`, the results for the concentration for half-maximal inhibition (IC50) with MCF7, in the test with Jurkat [2] and in the test on U-937 [4] were 2350 nM, 2000 nM and 1760 nM, respectively.
With `O=C1C(=O)N(Cc2ccc(C(F)(F)F)cc2)c2c(Br)cc(Br)cc21`, the IC50 in the test on A-375 stood at 1250 nM; with MCF7, 7130 nM; in the test on PC-3 it was 1170 nM; in test [1], 540 nM; in the test on Jurkat [2], 690 nM; in the test with HCT-116, 840 nM. For the same compound, the IC50 in the test on U-937 [4] came to 800 nM. Further, the result in the test listed under Bos taurus, in the test on U-937 [5], with U-937 [6], in the test with U-937 [7], in the test on Jurkat [8] and with U-937 [9] was Active.
Compound `COc1ccc(CN2C(=O)C(=O)c3cc(Br)ccc32)cc1` returned a concentration for half-maximal inhibition (IC50) with U-937 [4] of over 36100 nM.
Regarding `O=C1C(=O)N(Cc2ccc(-c3ccccc3)cc2)c2c(Br)cc(Br)cc21`, the concentration for half-maximal inhibition (IC50) stood at 1190 nM in the test with A-375; 4880 nM with MCF7; 3420 nM with PC-3; 2060 nM in [1]; 740 nM with Jurkat [2]; 830 nM in the test on HCT-116. This compound also showed an IC50 in the test on U-937 [4] of 760 nM. In addition, the outcome in the test filed under Bos taurus was Active.
`COc1ccc(CN2C(=O)C(=O)c3cccc(Br)c32)cc1` came in with an IC50 with U-937 [4] of 17600 nM. In other words, the double-digit micromolar range.
For the compound `CC(C)(C)c1ccc(CN2C(=O)C(=O)c3cc(Br)cc(Br)c32)cc1`, the IC50 with A-375 is 890 nM; in the test with MCF7 it was 2640 nM; in the test with PC-3 it was 3060 nM; in test [1], 980 nM; with Jurkat [2], 660 nM; in the test on HCT-116 it was 1660 nM. The midpoint of inhibition in the test on U-937 [4], the IC50, lay at 1130 nM. Also, in the test on U-937 [3], the outcome was Active.
In the test on U-937 [4], `C=CCN1C(=O)C(=O)c2cc(Br)cc(Br)c21` displayed an IC50 of 6670 nM.
Regarding `CC(C)CCN1C(=O)C(=O)c2cc(Br)cc(Br)c21`, the IC50 came to 7490 nM in the test on MCF7, 3470 nM in the test with Jurkat [2] and 2400 nM in the test on U-937 [4]. For the same compound, the outcome with U-937 [3] was Active.
Take `Cc1ccc(CN2C(=O)C(=O)c3cc(Br)cc(Br)c32)cc1`: the concentration for half-maximal inhibition (IC50) with A-375 came to 2000 nM; in the test with MCF7, 11000 nM; in the test with PC-3 it was 4570 nM; in test [1], 1910 nM; in the test with Jurkat [2], 490 nM; in the test with HCT-116, 1220 nM. Moreover, the 50% inhibitory concentration (IC50) with U-937 [4] stood at 490 nM. Besides, the result in the test listed under Bos taurus, in the test on U-937 [5] and in the test with U-937 [9] was Active.
In the test on U-937 [4], `COc1ccc(CN2C(=O)C(=O)c3ccc(Br)cc32)cc1` registered an IC50 of 34100 nM.
With `O=C1C(=O)N(Cc2ccc(C(F)(F)F)cc2)c2cc(Br)ccc21`, the 50% inhibitory concentration (IC50) in the test on Jurkat [2] and in the test with U-937 [4] was 5210 nM throughout.
Regarding `COC(=O)c1ccc(CN2C(=O)C(=O)c3cc(Br)cc(Br)c32)cc1`, the half-inhibitory concentration (IC50) with MCF7 was 9050 nM; in the test on Jurkat [2] it was 1190 nM; in the test on U-937 [4], 1190 nM.
`O=C1C(=O)N(C/C=C/c2ccccc2)c2c(Br)cc(Br)cc21`: the values for the IC50 in the test on MCF7, in the test on Jurkat [2] and with U-937 [4] were 7810 nM, 1420 nM and 2370 nM, respectively. In addition, the outcome in the test listed under Bos taurus and in the test on U-937 [3] was Active.
Consider `O=C1C(=O)N(Cc2ccc([N+](=O)[O-])cc2)c2c(Br)cc(Br)cc21`, for which the half-maximal inhibitory concentration (IC50) with A-375 stood at 2500 nM; in the test on MCF7, 4320 nM; in test [1], 2750 nM; in the test with Jurkat [2], 890 nM; with HCT-116, 2700 nM; in the test on U-937 [4] it was 890 nM.
As to `COc1cc(-c2ccc3c(c2)NC(=O)/C3=C\c2ccc[nH]2)ccc1O`, on Tubulin, the IC50 was determined as 130 nM.
The compound `CC[C@]1(O)C[C@@H]2CN(CCc3c([nH]c4ccccc34)[C@@](C(=O)OC)(c3cc4c(cc3OC)N(C)[C@H]3[C@@](O)(C(=O)OC)[C@H](OC(C)=O)[C@]5(CC)C=CCN6CC[C@]43[C@@H]65)C2)C1` [VINBLASTINE] returned a concentration for half-maximal inhibition (IC50) in the test on U-937 [4] of 6880 nM. This counts as single-digit micromolar.
As to `COCCN1C(=O)C(=O)c2cc(Br)cc(Br)c21`, the IC50 with MCF7 was 6670 nM; with Jurkat [2], 8950 nM; in the test on U-937 [4] it was 3440 nM.
As to `O=C1C(=O)N(Cc2ccc(Cl)cc2)c2c(Br)cc(Br)cc21`, the IC50 amounted to 1680 nM in the test with A-375; 3870 nM in the test on MCF7; 2170 nM in the test with PC-3; 2770 nM in test [1]; 500 nM in the test with Jurkat [2]; 1840 nM in the test with HCT-116. The compound further gave a 50% inhibitory concentration (IC50) in the test on U-937 [4] of 980 nM.

(Values after ChEMBL document CHEMBL1148827, “An investigation into the cytotoxicity and mode of action of some novel N-alkyl-substituted isatins” (J Med Chem, 2007).)
